Ab BasE inh = blocks the Acinetobacter baumannii siderophore enzyme BasE; purified BasE, fluorescence polarization binding displacement; inhibition, % (test concentration not listed); hit rate 0.1% among 84,000; in the data active = inhibition above about 25%, passing the limit was not always enough;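 note: 0% = negative plate control signal and 100% = positive plate control signal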
LANA-nucl inh = LANA-nucleosome interaction inhibition | FITC-LANA1-23 / chicken nucleosome fluorescence polarization; hits give low values | hit rate 0.3% among 51,000 | z-score (concentration not given with the values);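 active = both repeat wells score below -2 in polarization z-score versus plate sample wells, excluding overly bright wells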
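Assay system: FITC-LANA peptide and chicken nucleosomes; input: 240 nM purified chicken nucleosomes (480 nM peptide binding sites), final; also added: 50 nM FITC-LANA1-23 probe; medium: TEN-BT buffer, pH 7.5; doses: pin-transferred compound, 100 nL; times: 10–45 min, room temperature; technique: fluorescence polarization; replication: duplicates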
Starred values were filed as active, the others as inactive; nt = no result given; ! = not confirmed by another sample. Many of the other results were omitted from the sample, so hits are more common in it than they were.

SMILES | Ab BasE inh | LANA-nucl inh
O=C(O)/C=C/C(=O)N1CC=C(c2ccccc2)CC1 | -3 | nt
Cc1ccccc1NC(=O)NC(C)(C)CC(C)(C)C | 1 | -0.068
Cc1cc(O)c(Cc2c(O)cc(C)n(C)c2=O)c(=O)n1C | 1 | -2.4*
CCOC(=O)c1ccc2nsnc2c1 | 0 | 0.36
CCCn1c(SCC(=O)N2CCC(C)Sc3ccccc32)n[nH]c1=O (stereo not drawn) | -1 | nt
c1ccc(CCN2CCc3nc(N4CCN(c5ccccc5)CC4)ncc3C2)cc1 | -1 | 0.6
O=C(Nc1ccccc1)c1cccnc1 | 12 | nt
O=C(CSc1n[nH]c(=O)[nH]c1=O)Nc1ccc(Br)cc1Br | -1 | nt
CC(C)CNC(=O)c1ccc(CSc2ncn[nH]2)cc1 | -2 | nt
NC(=O)Cn1cnc2ccccc21 | 1 | 0.14
NS(=O)(=O)c1ccc(NC(=O)CSC2=NC(=O)C(Cc3ccccc3)C(=O)N2)cc1 (stereo not drawn) | 1 | -0.15
Cc1ccnc(Cl)c1N | 45* | 0.036
O=c1cc(CN2CCCc3ccccc32)nc2sccn12 | 12 | -7.9*
Cc1cc(SCc2ccccn2)nc(=O)[nH]1 | -1 | 0.47
CCOc1nc(Cl)nc(N(C2CCCCC2)C2CCCCC2)n1 | 3 | 2.7
CCOC(=O)c1cc2c(=O)n3ccccc3nc2n(CC2CCCO2)c1=NC(C)=O (stereo not drawn) | -4 | 0.76
COc1cccc2c1C(=O)c1c(O)c3c(c(O)c1C2=O)C[C@@](O)(C(C)=O)C[C@@H]3OC1CC(N)C(O)C(C)O1 (stereo partly drawn) | 15 | -6*
Cc1ccccc1-c1cc(C(=O)O)c2c(-c3ccccc3)[nH]nc2n1 | 1 | -0.12
CSc1sc(C(=O)NN=NC(C)C)c2c1C(O)CCC2 (stereo not drawn) | 2 | -0.84
CN1CCN(C(=O)c2ccc3c(c2)S(=O)(=O)c2ccccc2C3=O)CC1 | 1 | nt
CSc1scc2c1C(=O)/C(=C/N(C)C)CC2 | 36* | -0.49
O=C1CN(C(=O)CC2c3ccccc3-c3ccccc32)CC(=O)N1 | 43* | -0.66
C=CCn1c(=O)[nH]c2nc3cc(N=CN(C)C)ccc3nc2c1=O | 26 | -5.8*
O=C(CSc1n[nH]c(=O)[nH]c1=O)Nc1ccccc1C(=O)c1ccccc1 | 38* | nt
Cc1ccccc1OCC1=NN2C(=N)/C(=C\c3ccc(SCc4ccco4)o3)C(=O)N=C2S1 | -3 | 3.1
SMILES | Ab BasE inh | LANA-nucl inh
Cc1ccccc1OCC1=NN2C(=N)/C(=C/c3ccc(N(C)C)cc3)C(=O)N=C2S1 | 11 | -4.8*
CCC(=O)N(Cc1cccnc1)Cc1cc2cc(OC)ccc2[nH]c1=O | 0 | 0.21
O=C(N/N=C/c1c[nH]c2ccccc12)c1cccc(O)c1 | 21 | -0.36
Cc1ccc2c(c1)c1c(n2C)C(C#N)CCC1 (stereo not drawn) | 2 | -0.56
Cc1[nH]n(-c2ccccc2)c(=O)c1/C=N/O | 2 | -0.022
COc1cccc(C(=O)N2CCN(c3ccccc3)CC2)c1 | 3 | nt
Cc1cc(C(=O)O)ccc1-n1c(C)ccc1C | 3 | 0.2
COc1cccc2c1C(=O)c1c(O)c3c(c(O)c1C2=O)C[C@@](O)(C(C)=O)C[C@@H]3O[C@H]1C[C@H](N)[C@H](O)[C@H](C)O1 | nt | -8.3*
O=c1oc2ccccc2c(O)c1Cc1cc(Cl)c2cccnc2c1O | 23 | nt
O=C(NN1C(=O)/C(=C\C=C\c2ccco2)SC1=S)c1ccccc1O | 21 | 1.6
O=C(CSCc1ccccc1)Nc1cc(=O)[nH]c(=O)[nH]1 | 1 | -0.53
CC(=O)NC1C(O/N=C2/C(=O)N(CCOc3ccccc3C)c3ccc(C)cc32)OC(CO)C(O)C1O (stereo not drawn) | 0 | -0.96
CC(Sc1nnc(-c2ccccc2Br)o1)C(=O)NC1(C#N)CCCCC1 (stereo not drawn) | 0 | nt
O=C(CSc1n[nH]c(Cc2ccccc2)n1)NC1CCCCC1 | 2 | -2.4*
CCN1CC=C2C(C1)C(c1ccc(Cl)s1)C(C#N)=C(N)C2(C#N)C#N (stereo not drawn) | 20 | -5.9*
COc1cc([C@@H]2c3cc4c(cc3[C@@H](O[C@@H]3O[C@@H]5CO[C@@H](C)O[C@H]5[C@H](O)[C@H]3O)C3COC(=O)[C@@H]32)OCO4)cc(OC)c1O (stereo partly drawn) | -1 | -0.14
O=C(Cn1cnnn1)NC1CCCc2ccccc21 (stereo not drawn) | 2 | nt
CC(=O)N1CC=C2C(C#N)=C(N)C(C#N)(C#N)C(Cc3ccccc3)C2C1 (stereo not drawn) | 0 | -0.78
O=c1[nH]c2c(s1)C=Nc1cc3ccccc3cc1N2 | 23 | -2.3*
O=C(Oc1cccc2cccnc12)c1cc(C(F)(F)F)cc(C(F)(F)F)c1 | 42* | nt
CCn1nc(C)c(NC(=S)NCC2CCCO2)c1C (stereo not drawn) | 1 | 0.41
O=c1c(C=NCCc2ccccc2)c(NCCc2ccccc2)nc2ccccn12 | 1 | nt
Cc1oc2ccc(O)c(CN3CCCCC3)c2c1C(=O)Nc1ccccc1 | 1 | 0.3
O=C1NC2(Cc3ccccc3C2)Nc2ccccc21 | 2 | -2*
[O-]/[N+](=C\c1ccccc1)C1CCCCC1/[N+]([O-])=C/c1ccccc1 (stereo not drawn) | 2 | 0.024
SMILES | Ab BasE inh | LANA-nucl inh
COc1ccc(S(=O)(=O)NNC(N)=S)cc1 | -1 | 0.26
CC(C(=O)Nc1cccc(C#N)c1)N(C)CC(=O)Nc1ccc(Cl)cc1 (stereo not drawn) | -2 | nt
O=C(Cn1cc(-c2ccccc2)nc1SCc1ccccc1)c1ccccc1 | 0 | nt
CC(C)NC(=O)NC1C2CC3CC(C2)CC1C3 (stereo not drawn) | -1 | 1.5
COc1ccc(OCC(O)CNS(=O)(=O)c2ccc(-c3ccccn3)s2)cc1 (stereo not drawn) | 0 | 0.47
CC1CN=C(N(CCc2ccccc2)C(=O)Nc2ccc(Cl)cc2)S1 (stereo not drawn) | 1 | nt
Cc1cccc(OCC(=O)N(Cc2ccco2)Cc2ccco2)c1 | 28* | 0.49
CCCCSC1=C(C#N)C(=O)NC(CO)S1 (stereo not drawn) | 0 | -0.75
N#CC1=C2SCN(Cc3ccccc3)CN2C(=O)CC1c1cccs1 (stereo not drawn) | -1 | -0.44
O=C1c2ccccc2-c2n[nH]c3cccc1c23 | 9 | -2*!
C/C(=N\NC(=O)c1ccc(O)cc1)c1ccc(S(=O)(=O)NCc2ccco2)cc1 | 29* | nt
Cc1ccc2c(c1)c1c3c(nccn32)CCC1 | 10 | -3.2*
CCc1ccc(OCC(=O)Nc2ccc(S(N)(=O)=O)cc2)cc1 | -1 | 0.021
N#C/C(=C\C1=C(N2CCOCC2)C(=C/c2ccc(Cl)cc2Cl)/CC1)c1nnc(N2CCOCC2)n1-c1ccccc1 | 1 | nt
O=c1ccc2cc3c4c(c2o1)CCCN4CCC3 | 17 | -5.2*
CC(C)(C)CC(C)(C)NC(=O)Nc1cccc(Cl)c1 | 2 | -2*
CC(C)CCNC(=O)[C@H](CC(C)C)NC(=O)[C@H]1O[C@@H]1C | nt | -0.15
CC(C)C(NC(=O)Cc1cccc2ccccc12)C(=O)N1CCN(c2ncccn2)CC1 (stereo not drawn) | -2 | nt
Clc1ccc2c(c1)NNc1nncn1-2 | 3 | -0.2
CC[C@@]1(O)C[C@H](O[C@H]2C[C@H](N(C)C)[C@H](O[C@H]3C[C@H](O)[C@H](O[C@H]4CCC(=O)[C@H](C)O4)[C@H](C)O3)[C@H](C)O2)c2c(cc3c(c2O)C(=O)c2c(O)cccc2C3=O)[C@H]1C(=O)OC | nt | 0.19
N#C/C(=C/c1ccc(-c2cc(C(=O)O)ccc2Cl)o1)C(=O)NCCc1c[nH]c2ccccc12 | 31* | -0.032
N#CC(C(=O)Nc1ccc(Cl)c(Cl)c1)=C1Nc2ccccc2N1 | 1 | 0.55
NC(=O)Cn1c2[n+](c3ccccc31)CC(O)CS2 (stereo not drawn) | 0 | -2.4*
CCOC(=O)C1=C(Nc2ccc(OC)cc2)OCC1=O | 4 | -2.1*
O=C(O)Cc1nonc1NCn1nnc2ccccc21 | 40* | 0.61
Cc1cc(O)cc(=O)n1C | 1 | 0.066
COC(=O)c1cc(OC)c(OC)cc1NCC(=O)N1CCOCC1 | 2 | nt

Screening results: PubChem BioAssay, ICCB-Longwood Screening Facility, Harvard Medical School
